Measured values as given in PMC11303814 (Nature Communications, 2024).
Positions count from the first letter of the chain named.

Key:
rP2X7-I214A = target: T1, rP2X7-I214A (Rattus norvegicus, UniProt Q64663, I214A); test: TEVC dose response; assay type: cell-based; details: read-out: EC50 (apparent affinity), mean ± SD, triplicate
T1 sequence (Q64663 1-595 I214A): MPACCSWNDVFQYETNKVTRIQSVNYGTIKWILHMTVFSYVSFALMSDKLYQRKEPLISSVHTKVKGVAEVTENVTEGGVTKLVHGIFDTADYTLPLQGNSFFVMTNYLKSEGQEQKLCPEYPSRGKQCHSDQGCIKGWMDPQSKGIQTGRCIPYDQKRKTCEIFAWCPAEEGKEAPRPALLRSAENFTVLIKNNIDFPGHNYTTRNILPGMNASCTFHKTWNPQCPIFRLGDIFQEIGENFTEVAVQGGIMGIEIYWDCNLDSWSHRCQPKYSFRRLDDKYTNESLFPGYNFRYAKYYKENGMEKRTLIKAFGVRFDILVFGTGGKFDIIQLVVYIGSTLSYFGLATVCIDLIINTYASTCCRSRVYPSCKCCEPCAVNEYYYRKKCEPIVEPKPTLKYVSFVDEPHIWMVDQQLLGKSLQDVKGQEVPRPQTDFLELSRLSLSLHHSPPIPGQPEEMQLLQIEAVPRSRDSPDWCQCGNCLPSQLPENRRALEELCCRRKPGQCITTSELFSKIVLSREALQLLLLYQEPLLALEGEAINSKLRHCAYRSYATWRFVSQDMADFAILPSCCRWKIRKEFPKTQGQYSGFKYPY
How it was run: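 TEVC was run on Xenopus oocytes ~20 h after injection of wild-type or mutant rP2X7 mRNA, in pH 7.4 HEPES buffer with 0.1 mM flufenamic acid. Receptors were facilitated at 100 µM before recording. Dilution series: ATP 1.5 mM–2 µM (7 points), BzATP 300–0.14 µM (8 points). Responses were normalized to the largest concentration, fitted by nonlinear regression for EC50, and averaged across triplicates (mean ± SD).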

rP2X7-R125A/Q143A/I214A = target: T2, rP2X7-R125A/Q143A/I214A (Rattus norvegicus, UniProt Q64663, I214A/Q143A/R125A); test: TEVC dose response; assay type: cell-based; details: read-out: EC50 (apparent affinity), mean ± SD, triplicate
T2 sequence (Q64663 1-595 R125A/Q143A/I214A): T1 sequence (Q64663 1-595 I214A) with R125A, Q143A

biotinylated rP2X7 = target: T3, biotinylated rP2X7 (Rattus norvegicus, UniProt Q64663); test: Bio-layer interferometry; assay type: binding; details: for rate constant for association (ka) / rate constant for dissociation (kd): 30 °C, PBS pH 7.4, 0.5 mM DDM, 1:1 Langmuir global fit, mean ± SD of three
T3 sequence (Q64663 1-595): T1 sequence (Q64663 1-595 I214A) with A214I
How it was run: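 Full-length rat P2X7 expressed in HEK293 GnTI cells by BacMam, purified in DDM/CHS (TALON, SEC), then biotinylated with NHS-PEG12-biotin at pH 8.0, 23 °C, 60 min. Loaded at 50 µg/ml onto streptavidin tips, blocked with biocytin. Threefold agonist dilutions (ATP 30–0.12 µM; BzATP 3.3–0.014 µM): 90 s association, 300 s (ATP) or 800 s (BzATP) dissociation. Double reference subtraction used biocytin sensors and zero analyte. KD = kd/ka.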

EC50 (rP2X7-I214A) [µM]	EC50 (rP2X7-R125A/Q143A/I214A) [µM]	rate constant for association (ka) (biotinylated rP2X7; BLI)	rate constant for dissociation (kd) (biotinylated rP2X7; BLI)	affinity for rP2X7 lower than that of human P2X3 (biotinylated rP2X7; KD rP2X7 vs human P2X3)	affinity for rP2X7 lower than that of zebra fish P2X4 (biotinylated rP2X7; KD rP2X7 vs zebra fish P2X4) [fold]	higher binding affinity (KD) than ATP (biotinylated rP2X7; BLI, rP2X7)	Compound
68 ± 11	203 ± 12	9.4 ± 2.4 x10^4 M^−1s^−1	5.1 ± 2.5 x10^−2 s^−1	approximately 190 fold	~46		Nc1ncnc2c1ncn2[C@@H]1O[C@H](COP(=O)(O)OP(=O)(O)OP(=O)(O)O)[C@@H](O)[C@H]1O [ATP]
2.5 ± 0.8	198 ± 60	3.7 ± 1.0 x10^5 M^−1s^−1	2.6 ± 1.0 x10^−3 s^−1			~ 70 fold	BzATP
